Source: ChEMBL document CHEMBL3580596, “Discovery of Multitarget Antivirals Acting on Both the Dengue Virus NS5-NS3 Interaction and the Host Src/Fyn Kinases” (J Med Chem, 2015)
Calls of active or inactive are those of the source. No cut-off for these calls is given here.

Experiments:
[1] = Cytotoxicity against african green monkey Vero B cells; type: cell-based; details: chlorocebus sabaeus
Outline: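 Uninfected Vero-B cells treated with compound dilutions; CC50 taken as concentration giving 50% reduction of metabolic activity or cell growth. Read-out by MTS/PMS (yield-assay series) or by 7-day methylene blue staining with microscopic scoring (CPE series, 1:2 dilutions from 100 μg/mL).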

[2] = system: dengue virus type 2; experiment: Inhibition of DENV2 His- and FLAG-tagged NS3 and NS5 protein interaction at 500 uM after 1 hr by alphascreen assay
[3] = system: dengue virus type 2; experiment: Antiviral activity against DENV serotype 2 strain New Guinea V infected in African green monkey Vero B cells assessed as inhibition of virus replication after 4 days by qRT-PCR analysis; type: functional, organism-based; details: 96 h
Outline: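 Vero-B cells, 5×10^4/well, infected one day after seeding with 100 CCID50 DENV-2 NGC for 2 h, then washed 3 times. Cultured 4 days with 5-fold compound dilutions (50–0.08 μg/mL) in medium with 2% FBS. Supernatant viral RNA measured by RT-qPCR; EC50 (50% inhibition of RNA replication) found by logarithmic interpolation.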

[4] = Selectivity index, ratio of CC50 for African green monkey Vero B cells to EC50 for DENV serotype 2 strain New Guinea V
[5] = biological target: Proto-oncogene tyrosine-protein kinase Src (Homo sapiens) (UniProt P12931); experiment: Inhibition of human his-tagged full length Src active enzyme using KVEKIGEGTYGVVYK substrate by scintillation counting analysis
Chain of Proto-oncogene tyrosine-protein kinase Src (Homo sapiens) (P12931 2-536 limits assumed): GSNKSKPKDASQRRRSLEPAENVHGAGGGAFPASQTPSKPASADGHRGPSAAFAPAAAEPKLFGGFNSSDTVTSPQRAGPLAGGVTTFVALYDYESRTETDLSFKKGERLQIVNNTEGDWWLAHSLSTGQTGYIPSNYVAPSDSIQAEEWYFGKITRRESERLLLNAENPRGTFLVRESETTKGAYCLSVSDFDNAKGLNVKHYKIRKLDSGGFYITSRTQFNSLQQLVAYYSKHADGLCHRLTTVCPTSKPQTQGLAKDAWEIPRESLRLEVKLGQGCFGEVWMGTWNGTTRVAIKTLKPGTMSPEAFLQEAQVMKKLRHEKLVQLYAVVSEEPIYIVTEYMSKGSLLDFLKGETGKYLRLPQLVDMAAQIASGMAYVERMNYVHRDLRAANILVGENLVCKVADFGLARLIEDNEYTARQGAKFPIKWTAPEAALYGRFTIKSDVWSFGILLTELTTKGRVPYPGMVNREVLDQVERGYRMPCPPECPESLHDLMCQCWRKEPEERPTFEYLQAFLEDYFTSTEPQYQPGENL

[6] = biological target: Tyrosine-protein kinase Fyn (Homo sapiens) (UniProt P06241); experiment: Inhibition of human his-tagged full length Fyn active enzyme using KVEKIGEGTYGVVYK substrate by scintillation counting analysis
Chain of Tyrosine-protein kinase Fyn (Homo sapiens) (P06241 2-537 limits assumed): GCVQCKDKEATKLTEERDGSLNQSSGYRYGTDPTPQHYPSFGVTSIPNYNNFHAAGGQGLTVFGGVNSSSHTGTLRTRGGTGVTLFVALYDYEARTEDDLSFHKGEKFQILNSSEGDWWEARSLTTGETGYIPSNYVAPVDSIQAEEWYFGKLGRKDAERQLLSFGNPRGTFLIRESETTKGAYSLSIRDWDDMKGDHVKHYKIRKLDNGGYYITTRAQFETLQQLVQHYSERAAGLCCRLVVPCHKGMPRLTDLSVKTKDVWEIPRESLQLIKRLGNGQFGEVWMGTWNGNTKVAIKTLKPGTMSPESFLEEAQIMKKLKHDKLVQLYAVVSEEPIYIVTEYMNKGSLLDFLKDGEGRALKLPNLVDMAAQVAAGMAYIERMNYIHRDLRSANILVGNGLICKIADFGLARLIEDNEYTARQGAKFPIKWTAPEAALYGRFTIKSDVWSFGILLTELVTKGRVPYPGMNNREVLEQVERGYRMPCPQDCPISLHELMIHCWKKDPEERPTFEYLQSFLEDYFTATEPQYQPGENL

[7] = system: dengue virus type 2; experiment: Inhibition of DENV2 His- and FLAG-tagged NS3 and NS5 protein interaction at 50 uM after 1 hr by alphascreen assay
Outline: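 Wheat-germ cell-free expressed HF-NS3 (or HF-DHFR as negative control) and GST-tagged biotinylated NS5, 25 nM each, incubated 1 h at room temperature with compound (0.5% DMSO) in Tris pH 7.5/NaCl/MgCl2/DTT/BSA/Tween-20 buffer. Then anti-FLAG IgG, protein A acceptor and streptavidin donor beads added for 1 h; luminescence expressed as % of DMSO control, n=2.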

[8] = biological target: Proto-oncogene tyrosine-protein kinase Src (Homo sapiens) (UniProt P12931); experiment: Inhibition of human his-tagged full length Src active enzyme using KVEKIGEGTYGVVYK substrate at 100 uM by scintillation counting analysis
[9] = system: dengue virus type 2; experiment: Antiviral activity against DENV serotype 2 strain New Guinea V infected in African green monkey Vero B cells assessed as RNA replication after 4 days by RT-qPCR analysis; type: functional, organism-based
Outline: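 Vero-B cells (5×10^4/well) infected 2 h with DENV-2 NGC (100 CCID50), washed 3×, then cultured 4 days with 5-fold serial compound dilutions (50 – 0.08 μg/mL) in MEM with 2% FBS. Viral RNA in supernatant quantified by RT-qPCR; EC50 (50% inhibition of viral RNA replication) by logarithmic interpolation.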

[10] = system: dengue virus type 2; experiment: Ratio of ribavirin EC50 to compound EC50 for DENV serotype 2 strain New Guinea V infected in African green monkey Vero B cells assessed as inhibition of virus-induced cytopathogenic effect after 7 days; type: functional
[11] = system: dengue virus type 2; experiment: Antiviral activity against DENV serotype 2 strain New Guinea V infected in African green monkey Vero B cells assessed as inhibition of virus-induced cytopathogenic effect after 7 days; type: functional, organism-based
Outline: (§1)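 Vero-B cells, 7×10^3/well, adhered overnight, then given 1:2 serial dilutions (start 100 μg/mL) plus 100 CCID50 DENV-2 NGC (virus grown in C6/36 cells) in MEM with 2% FBS. After 7 days, fixed with ethanol and stained with 1% methylene blue. EC50 for 50% inhibition of virus-induced CPE comes from microscopic scoring of each well.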

[12] = system: Dengue virus; experiment: Antiviral activity against DENV by CPE-reduction assay; type: functional, organism-based; outline: as §1
[13] = biological target: Tyrosine-protein kinase Fyn (Homo sapiens) (UniProt P06241); experiment: Inhibition of human his-tagged full length Fyn active enzyme using KVEKIGEGTYGVVYK substrate at 100 uM by scintillation counting analysis
[14] = Dengue virus, New Guinea V, Vero, 168 h, read-out: EC50

SMILES	CC50 [1] [µM]	inhibition [2]	EC50 [3] [µM]	Ratio CC50/EC50 [4]	ID50 [5] [µM]	ID50 [6] [µM]	EC50 ([11]; vero)	further results
CNc1nc(Nc2ccc(C(C)=O)cc2)c2nc[nH]c2n1	> 177	Active	42	>4	–	–	–	–
NC(=O)c1ncn([C@@H]2O[C@H](CO)[C@@H](O)[C@H]2O)n1 [RIBAVIRIN]	409	–	42	>10	–	–	–	–
CC(C)CCNc1nc(Nc2cccc(O)c2)c2nc[nH]c2n1	151	Active	20	8	1.7	1.7	–	–
CC(=O)c1ccc(Nc2nc(NCCO)nc3[nH]cnc23)cc1	160	Active	72	2	–	–	–	–
CNc1nc(Nc2cccc(O)c2)c2nc[nH]c2n1	168	Active	5.3	32	–	3.6	–	inhibition [7]: 33%; ID50 [8]: 4.9 µM; inhibition [9]: Dose-dependent effect; Ratio EC50 [10]: 10
Oc1cccc(Nc2nc(NCc3ccccc3)nc3[nH]cnc23)c1	> 150	Active	69	>2	3.7	4.1	–	–
NS(=O)(=O)c1ccc(Nc2nc(N3CCOCC3)nc3[nH]cnc23)cc1	373	Active	–	–	0.9	0.5	Not Active	–
Cc1nc(Nc2ncc(C(=O)Nc3c(C)cccc3Cl)s2)cc(N2CCN(CCO)CC2)n1 [DASATINIB]	–	–	–	–	–	–	–	EC50 [12]: 1 µM
COc1ccc2c(Nc3ccc(Cl)cc3Cl)c(C#N)cnc2c1	19	–	–	–	0.2	2	Not Active	–
CC(=O)c1ccc(Nc2nc(NCCC(C)C)nc3[nH]cnc23)cc1	85	Active	59	1	–	–	–	–
CN1CCN(CCOc2cc(OC3CCOCC3)c3c(Nc4c(Cl)ccc5c4OCO5)ncnc3c2)CC1 [SARACATINIB]	–	–	–	–	–	–	–	EC50 [12]: 6 µM
NS(=O)(=O)c1ccc(Nc2nc(N3CCN(CCO)CC3)nc3nc[nH]c23)cc1	437	–	–	–	–	–	–	–
Cc1cc(OCc2ccc(F)cc2F)cc(=O)n1Cc1cn(Cc2cccc(C(F)(F)F)c2)nn1	40	–	–	–	–	–	Not Active	inhibition [8]: inactive; inhibition [13]: inactive
Cc1cc(OCc2ccc(F)cc2F)cc(=O)n1Cc1cn(Cc2cccc(Br)c2)nn1	36	–	–	–	–	–	Not Active	–
OCCN1CCN(c2nc(Nc3ccccc3)c3nc[nH]c3n2)CC1	474	Active	–	–	4.2	4.2	Not Active	–
NS(=O)(=O)c1ccc(Nc2nc(N3CCN(CCO)CC3)nc3[nH]cnc23)cc1	–	Active	–	–	7.4	4.8	Not Active	–
COc1ccc2c(Nc3ccc(N4CCN(C)CC4)cc3)c(C#N)cnc2c1	7.9	–	–	–	–	–	Not Active	inhibition [8]: inactive; inhibition [13]: inactive
COc1cc2ncc(C#N)c(Nc3ccc(Cl)cc3Cl)c2cc1OC	< 5.7	–	–	–	0.03	0.22	–	EC50 [11, 14]: < 5.7 µM
COc1ccc(Cn2c(C)cc(OCc3cccc(F)c3)cc2=O)cc1	< 6.4	–	–	–	–	–	–	EC50 [11, 14]: < 6.4 µM; inhibition [8]: inactive; inhibition [13]: inactive
